Rev-RRE block – disrupts HIV-1 Rev binding to RRE RNA. P05866. 97,000 tested, 0.79% active. AID 704. inhibition, % at 8 µM. Rev peptide-RRE RNA binding, FRET;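 active means inhibition above the screen-wide mean plus 3 SD, cut at about 35% in these data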;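 further: 0% = median DMSO wells and 100% = median Neomycin B control wells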
Target sequence (P05866 whole entry, looked up): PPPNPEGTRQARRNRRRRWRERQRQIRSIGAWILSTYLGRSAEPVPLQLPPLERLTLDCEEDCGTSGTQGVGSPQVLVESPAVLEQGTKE
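Assay system: labelled RRE RNA duplex and labelled Rev peptide / Medium: HEPES pH 7.5 salt buffer with EDTA / Reagent: labelled Rev peptide / Schedule: 5 + 15 min at 25 °C / Signal: FRET, excitation 480 nm, emission 540 nm donor and 671 nm acceptor / Benchmarks: DMSO and neomycin B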
CYP2C9 activ – CYP2C9 (human) activation. P11712. recombinant CYP2C9, luciferin-H conversion, luminescence; stronger effect = higher value; factor 1 = untreated enzyme, 0 = blocked. activation factor at 5 µM. 96,000 tested, 1.4% active;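 active means activation factor of 2 or more for CYP2C9 at a 5 µM dose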;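 further: 0 = sulfaphenazole-blocked wells and 1 = vehicle-only wells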
Target sequence (P11712 whole entry, looked up): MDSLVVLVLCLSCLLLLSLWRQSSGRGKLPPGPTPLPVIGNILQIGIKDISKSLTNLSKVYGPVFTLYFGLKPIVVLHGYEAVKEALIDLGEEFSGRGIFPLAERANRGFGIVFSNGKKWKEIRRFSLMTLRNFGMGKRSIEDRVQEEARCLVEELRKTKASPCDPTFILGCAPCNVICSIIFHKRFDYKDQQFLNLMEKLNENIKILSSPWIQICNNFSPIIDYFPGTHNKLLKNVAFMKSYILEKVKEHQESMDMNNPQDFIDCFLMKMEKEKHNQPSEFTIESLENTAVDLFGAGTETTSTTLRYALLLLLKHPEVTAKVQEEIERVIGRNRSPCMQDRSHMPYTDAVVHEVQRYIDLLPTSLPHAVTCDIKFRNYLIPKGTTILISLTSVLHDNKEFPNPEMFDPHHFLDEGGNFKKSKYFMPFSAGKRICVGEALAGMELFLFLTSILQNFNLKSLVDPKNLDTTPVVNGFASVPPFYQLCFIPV
Cav32 inh – inhibitors of human Cav3.2 T-type calcium channel; O95180; Cav3.2-expressing cells, Fluo-4 calcium fluorescence FDSS; stronger effect = lower value; B-score at 10 µM; 100,000 tested, 4% active; AID 449739;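 active means single-dose well whose peak fluorescence ratio is a statistical outlier from its plate by either plate-standardised score or position-corrected B-score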
CYP2C19 activ – increases human CYP2C19 enzyme activity; AID 1025; 96,000 tested, under 10 active; recombinant CYP2C19, luciferin-H EGE luminescence; stronger effect = higher value; 0 = fully inhibited enzyme, 1 = untreated enzyme; activation factor at 5 µM;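 active means activation factor of at least 2 at 5 µM in the primary screen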;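 further: 0 = wells with 2.5 mM tranylcypromine and 1 = vehicle-only wells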
CYP2C19 inhib – inhibitors of human CYP2C19; inhibition, % at 5 µM; CYP2C19 Supersomes, luciferin-H EGE luminescence, 30 min; AID 778; P33261; 96,000 tested, 21% active;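 active means CYP2C19 inhibition above a set limit at 5 µM in the primary screen, cut at about 50% in these data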;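 further: plate controls were negative control wells for no effect and 2.5 mM tranylcypromine positive control for full effect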
CYP2C9 inh – inhibitors of human CYP2C9. P11712. CYP2C9 Supersomes, luciferin-H conversion, luminescence. inhibition, % at 5 µM. 96,000 tested, 20% active. AID 777;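 active means blocking of liver enzyme CYP2C9 beyond about 50% at 5 µM, limit read from the data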
An asterisk follows results filed as active; x = no result shown; ! = repeats disagree. Sampled rows, rich in hits. Any-hit rate of the full collection: about 27%.

SMILES	Rev-RRE block	CYP2C9 activ	Cav32 inh	CYP2C19 activ	CYP2C19 inhib	CYP2C9 inh
CCOC(=O)N1CCN(S(=O)(=O)c2cc(Br)cc3c2N(C(C)=O)C(C)C3)CC1 (configuration not stated)	x	0.5	1.2	0.4	64*	50
c1ccc(Cn2c(Sc3nnnn3-c3ccccc3)nnc2-c2ccccc2)cc1	12	0.7	-1.5	0.8	18	28
CCCCC(CCC(=O)O)(C(=O)OCC)c1csc(N)n1 (configuration not stated)	3	1	0.9	0.9	6	-1
O=C(Nc1cccc(O)c1)c1ccccc1	10	1.1	0.25	1.1	-11	-9
COc1ccc2c(c1OC)CN(C)CCc1cc3c(cc1C(O)C2)OCO3 (configuration not stated)	-3	1.2	0.34	0.2	80*	-23
Cc1ccc(-n2nnnc2SCC(=O)N2c3ccccc3NC(=O)C2(C)C)cc1	9	0.9	-0.86	0.9	11	13
CC1(C)CC(NC(=O)C23CCC(C)(/C(=N/O)C2)C3(C)C)CC(C)(C)N1 (configuration not stated)	10	1.1	0.28	1.2	-21	-9
O=C(Nc1ccccc1F)c1ccc(-n2cncn2)nc1	-4	0.3	x	0	97*	69*
COc1ccc(C)cc1NC(=O)NCCC1=CCCCC1	5	1	-0.74	0.2	83*	2
CC1=C(C(=O)NCc2ccccc2)C(c2cccs2)n2ncnc2N1 (configuration not stated)	1	1	-1.4	0.9	7	4
O=C1CC(C(=O)Nc2nccs2)C(c2ccccc2)O1 (configuration not stated)	x	0.4	0.045	0.1	87*	60*
CCN1C(=O)CC(C(=O)Nc2ccc(F)cc2)SC1=Nc1ccc2c(c1)OCO2 (configuration not stated)	9	0.7	-1.5	1.1	-5	34
Cc1c(-c2ccccc2)nc2ccccc2c1C(=O)O	2	1	0.91	1.1	-13	0
Cc1nc(SCn2nnc3ccccc3c2=O)nc(C)c1C	x	0.9	0.2	0.2	75*	8
Cn1c(CSc2nc3ccccc3s2)n[nH]c1=S	-1	0.9	1.3	0.5	54*	13
CC(C)NC1=C(Cl)C(=O)c2ccccc2C1=O	-5	0.7	0.22	0.1	90*	35
CC(C)(C)n1nnnc1C(c1cccs1)N(Cc1cccnc1)Cc1ccco1 (configuration not stated)	-2	0.2	-4	0.1	86*	83*
CCOC(=O)N1CCN(C(=O)CSc2nc3c(c(=O)n2-c2ccccc2OC)SCC3)CC1	3	0.7	x	0.9	12	34
Cc1occc1C(=O)Nc1ccc2c(c1)OCCO2	5	0.5	-0.3	0.2	81*	47
O=C1c2ccccc2S(=O)(=O)c2cc(C(=O)N3CCC(N4CCCC4)CC3)ccc21	x	x	0.21	x	x	x
Cc1ccc(-n2nnnc2SCn2nnc3ccccc3c2=O)c(C)c1	16	1.7	-4.2	0.7	30	-66
Cc1sc2nc(CN(C(=O)NC3CCCCC3)C3CCCCC3)[nH]c(=O)c2c1C	4	x	0.71	x	x	x
CCOC(=O)c1cc(-c2ccc(F)cc2)n(CC(=O)Nc2nccs2)c1C	16	x	x	x	x	x
CCCCn1nnnc1SCC(=O)Nc1ccc2c(c1)OCCO2	7	0.4	-0.067	0.3	67*	59*
CCN(CC)S(=O)(=O)c1ccc(NC(=O)COC(=O)c2ccc(Br)o2)cc1	12	0.3	-4.7*	0.8	21	67*
SMILES	Rev-RRE block	CYP2C9 activ	Cav32 inh	CYP2C19 activ	CYP2C19 inhib	CYP2C9 inh
O=C(COc1ccc(-c2nnco2)cc1)NC1CCCc2ccccc21 (configuration not stated)	x	0.1	-0.01	0	98*	86*
CN1CCN(C(=O)NC2CCCN2S(=O)(=O)c2ccc(Cl)cc2)CC1 (configuration not stated)	-2	1	x	1	-2	5
O=C1COc2ccc(-c3csc(=Nc4ccc(OC(F)F)cc4)n3CC3CCCO3)cc2N1 (configuration not stated)	2	0.7	-1.4	0.8	24	27
CC(=O)Nc1ccc(C(=O)NC(CC(=O)O)c2ccc(Cl)cc2)cc1 (configuration not stated)	4	1	0.16	1.1	-7	2
Cc1cc(=O)[nH]c(SCC(=O)Nc2cccc3ccccc23)c1C#N	5	0.1	1.2	0.7	26	86*
O=C(CSc1nnnn1Cc1ccccc1)N1CCN(c2ccccc2)CC1	2	1.2	x	1	-4	-19
Cn1c(N)c(C(=O)c2cc(-c3ccccc3)nc3ccccc23)c(=O)n(C)c1=O	7	1.1	0.94	0.8	16	-6
Cc1sc(NC(=O)c2ccccc2)c(C(=O)N2CCN(C)CC2)c1C	10	1	0.52	1	-1	-3
C/C(N)=C(/C#N)C(=O)CSc1ncnc2ccccc12	x	1	0.34	0.3	71*	2
c1cnc(N2CCN(Cc3ccc4c(c3)OCO4)CC2)nc1	x	x	0.15	x	x	x
Cc1cc(=O)oc2cc(OCC(=O)NCCc3nc4ccccc4[nH]3)ccc12	7	0.5	-2.2	0.8	24	46
COc1cc(C(=O)NCCC(=O)NCCN2CCOCC2)cc(OC)c1OC	4	1	0.16	1.1	-12	-1
COc1cc(-c2nnc(SCc3c(F)cccc3Cl)o2)cc(OC)c1OC	2	0.4	-2.3	0.6	40	58*
Cc1nc2c(C)cccn2c1C(=O)c1ccccc1	-2	0.9	-0.0074	0.8	19	6
Cn1c(=O)n(C)c2cc(S(=O)(=O)NCc3ccco3)ccc21	x	1.1	-0.022	1	-2	-10
CCc1c(C#N)c(SCCC(=O)Nc2ccc(OC)cc2)nc2c1C(=O)CC(C)(C)C2	11	0.2	-1.1	0.2	83*	84*
Cc1sc2nc(C(C)Nc3ccccc3N3CCOCC3)[nH]c(=O)c2c1C (configuration not stated)	16	0.5	-2.4	0.7	35	54*
C#Cc1ccc([C@@H]2C=C(C(=O)NCc3ccccc3)O[C@H](OCC)[C@H]2CCCO)cc1	x	x	-0.68	x	x	x
COc1cc(O)cc2cc3c(c(O)c12)C(=O)CC(C)(O)O3 (configuration not stated)	x	x	0.67	x	x	x
Cc1cc(C)c(NC(=O)COc2ccccc2C(=O)Nc2ccc3c(c2)oc2ccccc23)c(C)c1	-1	0	0.048	0.6	37	97*
Cc1ccc(C)c(OCC(=O)NCCN(C)C)c1	14	1.1	-0.3	1	-2	-5
COc1ccc(C)cc1-n1c(N)c(C#N)c(C#N)c1-c1ccc(OC)c(OC)c1OC	9	0.5	3.1	0.7	26	50*
Clc1ccc(CSc2nnc(CN3CCOCC3)n2-c2ccccc2)cc1Cl	8	0.4	-3.4	0.2	84*	62*
CC(Nc1cc(N2CCN(C(=O)C(C)(C)C)CC2)ccc1[N+](=O)[O-])c1ccccc1 (configuration not stated)	-3	0.5	-4.2*	0.4	56*	50*
